ChEMBL document CHEMBL4819012, “Discovery of novel 2-aryl-3-sulfonamido-pyridines (HoAns) as microtubule polymerization inhibitors with potent antitumor activities” (Eur J Med Chem, 2021)
Active and inactive are the calls of the source. The calls are words filed in the database; no cut-off is given here.

Assays:
[1] = test system: SW-620; assay: Induction of cell cycle arrest in human SW-620 cells assessed as reduction in Cyclin B1 expression at 0.5 to 1 uM measured after 24 hrs by western blot assay; format: functional, cell-based; details: dose 0.5-1 µM
How it was run: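 RKO or SW620 cells (4×10^5–5×10^5 per well) exposed to 0.5 or 1 μM or DMSO for 24 h. Lysed in SDS loading buffer, boiled, run on 8–15% SDS-PAGE and moved to PVDF. Blocked in 5% milk, probed overnight at 4 °C with anti-Cdc2 or anti-cyclin B1 (1:1000), β-actin as reference. HRP secondary and ECL detection. Done at least three times.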

[2] = test system: RKO; assay: Antiproliferative activity against human RKO cells assessed as cell viability measured after 72 hrs by MTS method; format: functional, cell-based
How it was run: (§1)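 Log-phase cells plated at 5×10^3–6×10^3 per well for 24 h, then given graded compound concentrations in fresh medium for 72 h, five replicate wells. Medium replaced with medium containing 10% MTS, 30 min or more at 37 °C in dark; OD 490 nm read. IC50 by nonlinear regression; mean ± SD of at least three experiments.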

[3] = test system: SW-620; assay: Induction of apoptosis in human SW-620 cells assessed as viable cells at 1 uM measured after 24 hrs by PI/Annexin V staining based flow cytometry assay (reference value: 93.89%); format: functional; details: read-out: Activity
[4] = test system: SW480; assay: Antiproliferative activity against human SW480 cells assessed as cell viability measured after 72 hrs by MTS method; format: functional, cell-based; details: SW480, 72 h; how it was run: as §1
[5] = test system: SW-620; assay: Induction of apoptosis in human SW-620 cells assessed as late apoptotic cells at 0.5 uM measured after 24 hrs by PI/Annexin V staining based flow cytometry assay (reference value: 3.66%); format: functional
[6] = test system: RKO; assay: Induction of cell cycle arrest in human RKO cells assessed as accumulation of cells in G2 phase at 1 uM measured after 24 hrs by PI staining based flow cytometry method (reference value: 10.79%); format: functional
[7] = test system: MCF7; assay: Antiproliferative activity against human MCF7 cells assessed as cell viability at 10 uM measured after 72 hrs by MTS method; format: functional; details: read-out: Activity
How it was run: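 Single-concentration screen at 10 µM for 72 h. Log-phase cells plated at 5×10^3–6×10^3 per well for 24 h before dosing, five replicate wells. Viability measured by MTS: 10% MTS in fresh medium, 30 min or more at 37 °C in dark, absorbance 490 nm.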

[8] = test system: SW-620; assay: Induction of apoptosis in human SW-620 cells assessed as early apoptotic cells at 1 uM measured after 24 hrs by PI/Annexin V staining based flow cytometry assay (reference value: 2.41%); format: functional
[9] = test system: PANC-1; assay: Induction of cell cycle arrest in human PANC-1 cells assessed as accumulation of cells in G1 phase at 1 uM measured after 24 hrs by PI staining based flow cytometry method (reference value: 31.35%); format: functional
[10] = test system: RKO; assay: Induction of apoptosis in human RKO cells assessed as early apoptotic cells at 1 uM measured after 24 hrs by PI/Annexin V staining based flow cytometry assay (reference value: 2.58%); format: functional
[11] = Toxicity against Athymic nude mouse xenografted with SW-620 cells assessed as toxicity in heart at 25 mg/kg per two days, po measured after 20 days; format: organism-based; details: in vivo, 480 h, time 20 day
How it was run: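 At the end of the 20-day oral SW620 xenograft study (25 mg/kg every 2 days, n = 6), heart, liver, spleen, lung and kidney were fixed in 4% paraformaldehyde and embedded in paraffin. 4 μm sections stained with Mayer hematoxylin 5 min and eosin-phloxine 2 min, then examined by light microscopy.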

[12] = test system: SW-620; assay: Induction of apoptosis in human SW-620 cells assessed as late apoptotic cells at 1 uM measured after 24 hrs by PI/Annexin V staining based flow cytometry assay (reference value: 3.66%); format: functional
[13] = test system: RKO; assay: Antiproliferative activity against human RKO cells assessed as inhibition of cell proliferation measured after 24 hrs by crystal violet staining based colony-formation assay; format: functional; details: dose 0.125-1 µM
How it was run: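 RKO or SW620 cells plated at 1000 cells/well overnight, exposed to 0.125–1 µM for 24 h, then grown 10 days in fresh medium. Colonies fixed in methanol 15 min, stained with 0.1% crystal violet 30 min, photographed; colonies of more than 50 cells counted.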

[14] = test system: HUVEC; assay: Cytotoxicity against human HUVEC cells assessed as inhibition of cell proliferation measured after 24 hrs by MTS assay; format: cell-based
How it was run: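 HUVECs exposed to graded concentrations for 24 h; viability read by MTS assay; IC50 reported as mean ± SD.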

[15] = test system: SW-620; assay: Induction of apoptosis in human SW-620 cells assessed as increase in Bax expression at 0.5 to 1 uM measured after 24 hrs by western blot assay; format: functional, cell-based; details: dose 0.5-1 µM
How it was run: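 RKO or SW620 cells at 4×10^5–5×10^5 per well treated with 0.5 and 1 µM for 24 h; lysed in SDS loading buffer, boiled, SDS-PAGE, PVDF transfer; probed with anti-Bax or anti-cleaved PARP (1:1000) overnight at 4 °C, HRP secondary, ECL detection; β-actin control.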

[16] = test system: SW-620; assay: Antiproliferative activity against human SW-620 cells assessed as cell viability measured after 72 hrs by MTS method; format: functional, cell-based; details: SW-620, 72 h; how it was run: as §1
[17] = test system: SGC-7901; assay: Antiproliferative activity against human SGC-7901 cells assessed as cell viability measured after 72 hrs by MTS method; format: functional, cell-based; details: SGC-7901, 72 h; how it was run: as §1
[18] = test system: RKO; assay: Induction of apoptosis in human RKO cells assessed as late apoptotic cells at 1 uM measured after 24 hrs by PI/Annexin V staining based flow cytometry assay (reference value: 0.81%); format: functional
[19] = test system: RKO; assay: Induction of cell cycle arrest in human RKO cells assessed as accumulation of cells in G1 phase at 1 uM measured after 24 hrs by PI staining based flow cytometry method (reference value: 39.54%); format: functional
[20] = test system: RKO; assay: Induction of apoptosis in human RKO cells assessed as increase in ROS levels at 0.5 uM measured after 24 hrs by DCFH-DA staining based flow cytometry method relative to control; format: functional
How it was run: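 Cells at 5×10^5 per well exposed to 0.25 or 0.5 µM for 24 h, then loaded with 5 µM DCFH-DA in serum-free medium 30 min at 37 °C; washed, harvested, read by flow cytometry (ex 488/em 525 nm). ROS given as ratio of treated to control; at least three experiments.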

[21] = target: Tubulin beta (Homo sapiens) (UniProt P68371+Q9H4B7+Q13509+P04350+Q3ZCM7+P07437+Q13885+Q9BVA1+Q9BUF5+A6NNZ2); assay: Inhibition of N,N'-Ethylenebis(iodoacetamide) binding to beta tubulin in human SW-620 cells at 20 to 40 uM preincubated for 2 hrs followed by addition of EBI and measured after 2 hrs by western blot assay; format: cell-based; details: dose 20-40 µM
How it was run: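 SW620 cells (5×10^5 per well) pretreated for 2 h with 10, 20 or 40 μM of test agent or DMSO, then given 100 μM EBI for 2 h. Lysed in SDS loading buffer. β-tubulin and β-tubulin–EBI adduct bands resolved by western blot probed with anti-β-tubulin.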

[22] = test system: NCI-H460; assay: Antiproliferative activity against human NCI-H460 cells assessed as cell viability measured after 72 hrs by MTS method; format: functional, cell-based; details: NCI-H460, 72 h; how it was run: as §1

Row | SMILES | Activity [1] | IC50 [2] [nM] | viability at 1 µM [3] [%] | IC50 [4] [nM] | Activity [6] [%] | Activity [8] [%] | Activity [9] [%] | Activity [10] [%] | Activity [12] [%] | IC50 [14] [nM] | Activity [15] | IC50 [16] [nM] | IC50 [17] [nM] | Activity [18] [%] | Activity [19] [%] | fold change (FC) [20] | further results
1 | COc1ccc(S(=O)(=O)Nc2cccnc2-c2ccc(C#N)c(F)c2)cc1 | Active | 170 | 87.3 | 338 | 47.76 | 10.09 | 2.04 | 36.65 | 4.26 | 8900 | Active | 673 | 617 | 1.52 | 8.75 | 1.5 | Activity [5]: 3.11%; viability at 10 µM [7]: > 70%; Activity [11]: Non-Toxic; Activity [13]: Dose-Dependent Effect
2 | COc1ccc(S(=O)(=O)Nc2cccnc2Nc2ccc(O)cc2)cc1 [ABT-751] | Active | 633 | 85.6 | 3420 | 52.8 | 8.35 | 31.44 | 10.16 | 4.322 | 9200 | Active | 2790 | 738 | 1.31 | 0.98 | 2 | inhibition [21]: Dose-Dependent Effect; IC50 [22]: 2040 nM
